Measurements pooled from the literature.
Compare with care: the assays were run in different laboratories.
Target: Tyrosine-protein kinase FRK (FRK, Homo sapiens, UniProt P42685)

| Structure (SMILES) | effect on | technique | tested at | remaining binding [%] |
| --- | --- | --- | --- | --- |
| CN(c1nccc(-c2cnn3ncccc23)n1)C1CC1 | binding | – | 1 µM | 85 |
| O=C(Nc1cnc(Oc2ccc(F)cc2)nc1)N1CCc2ncccc2[C@@H]1c1ccc(F)cc1 | cell-free assay | competition with immobilised ligand | 1 µM | 98 |
| FC(F)(F)Oc1cccc(-c2cnc3ccc(-c4ccncc4)nn23)c1 | cell-free assay | competition with immobilised ligand | 5 µM | 59 |
| O=C(NCC1CCOCC1)c1n[nH]cc1NC(=O)c1c(F)cccc1F | binding | competition with immobilised ligand | 1 µM | 100 |
| NS(=O)(=O)c1cc(NC(=O)C2(c3ccccc3Cl)CC2)ccc1Oc1cccc(Cl)c1 | cell-free assay | competition with immobilised ligand | 1 µM | 99 |
| COc1cnc(Nc2cccc(S(N)(=O)=O)c2)nc1N1CCN(c2ccccc2)CC1 | binding | competition with immobilised ligand | 1 µM | 100 |
| CN1CCN(c2cnc3c(C4CCN(C(=O)c5ccc(OC(F)(F)F)cc5N)CC4)ncnc3c2)CC1 | cell-free assay | competition with immobilised ligand | 1 µM | 100 |
| c1cnn2ncc(-c3ccnc(N4CCC45COC5)n3)c2c1 | binding | – | 1 µM | 82 |
| O=C(NCCCN1CCOCC1)c1ccc(Nc2nccc(-c3cc4ccccc4s3)n2)cc1 | binding | competition with immobilised ligand | 1 µM | 99 |
| Cc1cnn2ncc(-c3ccnc(N(C)C)n3)c2c1 | binding | competition with immobilised ligand | 1 µM | 100 |
| O=C(c1ccc(Nc2nccc(-c3cc4ccccc4s3)n2)cc1)N1CCC(N2CCCC2)CC1 | binding | competition with immobilised ligand | 1 µM | 83 |
| Nc1ncc2c(n1)-c1c([nH]c3ccc(C#CC4CC4)cc13)CCCC2 | binding | competition with immobilised ligand | 1 µM | 95 |
| N[C@@H]1CCN(c2nccc(-c3cnn4ncccc34)n2)C1 | binding | – | 1 µM | 97 |
| CS(=O)(=O)N1CCCC(NC(=O)[C@H](CCC2CCCCC2)NC(=O)c2ccc(CNc3ncnc4c3nnn4-c3ccccc3)cc2)C1 (stereo partly shown) | cell-free assay | competition with immobilised ligand | 0.1 µM | 60 |
| c1cncc(-c2cccc(Nc3nccc(NC4CCCCC4)n3)c2)c1 | binding | competition with immobilised ligand | 10 µM | 53 |
| COc1cnc(Nc2cccc(S(N)(=O)=O)c2)nc1N1CCN(c2ccccc2)C(=O)C1 | binding | competition with immobilised ligand | 1 µM | 100 |
| COc1ccc2c(c1)O[C@@H](c1ccc(OC)c(OC)c1)C[C@H]2NC(=O)C1(c2ccc3c(c2)OC(F)(F)O3)CC1 | cell-free assay | competition with immobilised ligand | 1 µM | 100 |
| O=C(c1ccc(Nc2ncc(Cl)c(-c3ccc(Cl)s3)n2)cc1)N1CCC(N2CCCC2)CC1 | binding | competition with immobilised ligand | 1 µM | 97 |
| Nc1cnc(N2CCc3cc(S(=O)(=O)Nc4c(F)cc(Cl)cc4F)cc(N4CCCC4=O)c32)nc1 | cell-free assay | competition with immobilised ligand | 1 µM | 62 |
| CN(CCCC(F)(F)F)c1nccc(-c2cnn3ncccc23)n1 | binding | – | 1 µM | 93 |
| CNC(=O)Nc1ccc2c(c1)[C@@]1(CC2)OC(=O)N(CC(=O)N(Cc2ccc(F)cc2)[C@@H](C)C(F)(F)F)C1=O | cell-free assay | competition with immobilised ligand | 1 µM | 95 |
| C[C@H]1CCN(c2nccc(-c3cnn4ncccc34)n2)C1 | binding | – | 1 µM | 100 |
